# Assay results taken from ChEMBL document CHEMBL1158680, “Chemical constituents and biological activities of the fruit of Zanthoxylum integrifoliolum” (1999).
# Key:
# Design in all cases: scale not given: the % may be the effect or the level left
# [1] = Antiplatelet activity against rabbit platelets assessed as inhibition of PAF-induced platelet aggregation at 100 ug/ml preincubated for 3 mins by turbidimetric method; assay type: functional, Oryctolagus cuniculus
# Summary of the method: (§1)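 Washed rabbit platelets were preincubated with test sample or 0.5% DMSO vehicle for 3 min at 37 °C. Inducers were thrombin 0.1 U/mL, arachidonic acid 100 μM, collagen 10 μg/mL or PAF 2 nM. Turbidimetric read-out took platelet suspension absorbance as 0% and platelet-free Tyrode's as 100% aggregation, measured at 6 min. Results are mean ± SEM with n per entry.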
# [2] = Antiplatelet activity against rabbit platelets assessed as inhibition of PAF-induced platelet aggregation at 50 ug/ml preincubated for 3 mins by turbidimetric method; assay type: functional, Oryctolagus cuniculus; summary of the method: as §1
# [3] = Antiplatelet activity against rabbit platelets assessed as inhibition of thrombin-induced platelet aggregation at 100 ug/ml preincubated for 3 mins by turbidimetric method; assay type: functional, Oryctolagus cuniculus; summary of the method: as §1
# [4] = Antiplatelet activity against rabbit platelets assessed as inhibition of arachidonic acid-induced platelet aggregation at 100 ug/ml preincubated for 3 mins by turbidimetric method; assay type: functional, Oryctolagus cuniculus; summary of the method: as §1
# [5] = Antiplatelet activity against rabbit platelets assessed as inhibition of arachidonic acid-induced platelet aggregation at 50 ug/ml preincubated for 3 mins by turbidimetric method; assay type: functional, Oryctolagus cuniculus; summary of the method: as §1
# [6] = Antiplatelet activity against rabbit platelets assessed as inhibition of collagen-induced platelet aggregation at 100 ug/ml preincubated for 3 mins by turbidimetric method; assay type: functional, Oryctolagus cuniculus; summary of the method: as §1
# [7] = Antiplatelet activity against rabbit platelets assessed as inhibition of arachidonic acid-induced platelet aggregation at 20 ug/ml preincubated for 3 mins by turbidimetric method; assay type: functional, Oryctolagus cuniculus; summary of the method: as §1
# [8] = Antiplatelet activity against rabbit platelets assessed as inhibition of arachidonic acid-induced platelet aggregation at 10 ug/ml preincubated for 3 mins by turbidimetric method; assay type: functional, Oryctolagus cuniculus; summary of the method: as §1
# [9] = Antiplatelet activity against rabbit platelets assessed as inhibition of arachidonic acid-induced platelet aggregation at 5 ug/ml preincubated for 3 mins by turbidimetric method; assay type: functional, Oryctolagus cuniculus
# Summary of the method: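 Washed rabbit platelet suspension preincubated with DMSO (0.5%, control) or sample at 37 °C for 3 min. Arachidonic acid (100 μM) then added. Turbidimetric read-out with platelet suspension as 0% and platelet-free Tyrode's solution as 100% aggregation. Percent aggregation read at 6 min. Means ± S.E.M. (n).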
# Aorta [10] = assay: Vasorelaxation activity in rat aorta assessed as inhibition of K+-induced contraction at 50 ug/ml preincubated for 15 mins relative to control; assay type: functional
# Summary of the method: (§2)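 Rat aorta was preincubated with test sample or 0.1% DMSO vehicle at 37 °C for 15 min. Contraction was then evoked with high K+ (80 mM) or norepinephrine (3 μM). Response is expressed as percent of control contraction, mean ± SEM, n = 3.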
# Aorta [11] = assay: Vasorelaxation activity in rat aorta assessed as inhibition of norepinephrine-induced phasic contraction at 50 ug/ml preincubated for 15 mins relative to control; assay type: functional; summary of the method: as §2
# Aorta [12] = assay: Vasorelaxation activity in rat aorta assessed as inhibition of norepinephrine-induced tonic contraction at 50 ug/ml preincubated for 15 mins relative to control; assay type: functional; summary of the method: as §2
# Aorta [13] = assay: Vasorelaxation activity in rat aorta assessed as inhibition of K+-induced contraction at 15 ug/ml preincubated for 15 mins relative to control; assay type: functional; summary of the method: as §2
# Aorta [14] = assay: Vasorelaxation activity in rat aorta assessed as inhibition of K+-induced contraction at 5 ug/ml preincubated for 15 mins relative to control; assay type: functional; summary of the method: as §2
# Aorta [15] = assay: Vasorelaxation activity in rat aorta assessed as inhibition of norepinephrine-induced phasic contraction at 15 ug/ml preincubated for 15 mins relative to control; assay type: functional; summary of the method: as §2
# Aorta [16] = assay: Vasorelaxation activity in rat aorta assessed as inhibition of norepinephrine-induced tonic contraction at 15 ug/ml preincubated for 15 mins relative to control; assay type: functional; summary of the method: as §2
# Aorta [17] = assay: Vasorelaxation activity in rat aorta assessed as inhibition of K+-induced contraction at 1 ug/ml preincubated for 15 mins relative to control; assay type: functional
# Summary of the method: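 Rat aorta preincubated with sample or DMSO (0.1%, control) at 37 °C for 15 min. Contraction then induced by high potassium (K+, 80 mM). Response expressed as percentage of control contraction, given as means ± S.E.M. (n = 3).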
# [18] = Antiplatelet activity against rabbit platelets assessed as inhibition of PAF-induced platelet aggregation at 20 ug/ml preincubated for 3 mins by turbidimetric method; assay type: functional, Oryctolagus cuniculus; summary of the method: as §1
# [19] = Antiplatelet activity against rabbit platelets assessed as inhibition of PAF-induced platelet aggregation at 10 ug/ml preincubated for 3 mins by turbidimetric method; assay type: functional, Oryctolagus cuniculus; summary of the method: as §1
# [20] = Antiplatelet activity against rabbit platelets assessed as inhibition of thrombin-induced platelet aggregation at 50 ug/ml preincubated for 3 mins by turbidimetric method; assay type: functional, Oryctolagus cuniculus; summary of the method: as §1
# [21] = Antiplatelet activity against rabbit platelets assessed as inhibition of thrombin-induced platelet aggregation at 20 ug/ml preincubated for 3 mins by turbidimetric method; assay type: functional, Oryctolagus cuniculus; summary of the method: as §1
# [22] = Antiplatelet activity against rabbit platelets assessed as inhibition of thrombin-induced platelet aggregation at 10 ug/ml preincubated for 3 mins by turbidimetric method; assay type: functional, Oryctolagus cuniculus; summary of the method: as §1
# [23] = Antiplatelet activity against rabbit platelets assessed as inhibition of collagen-induced platelet aggregation at 20 ug/ml preincubated for 3 mins by turbidimetric method; assay type: functional, Oryctolagus cuniculus; summary of the method: as §1
# [24] = Antiplatelet activity against rabbit platelets assessed as inhibition of collagen-induced platelet aggregation at 10 ug/ml preincubated for 3 mins by turbidimetric method; assay type: functional, Oryctolagus cuniculus; summary of the method: as §1
SMILES,Activity [1] [%],Activity [2] [%],Activity [3] [%],Activity [4] [%],Activity [5] [%],Activity [6] [%],Activity [7] [%],Activity [8] [%],Activity [9] [%],Activity (Aorta [10]) [%],Activity (Aorta [11]) [%],Activity (Aorta [12]) [%],Activity (Aorta [13]) [%],further results
CCCCCCCCC/C=C/C=C/C(=O)NCC(C)(C)O [TETRAHYDROBUNGEANOOL],6.7,82.7,74,0,58.3,0,,,,,,,,
CC/C=C\C/C=C\CC/C=C/C=C/C(=O)NCC(C)(C)O,38.4,,89.2,0,0,0,4,27.8,46.2,,,,,
CC(=O)[C@H]1CC[C@H]2[C@@H]3CC=C4C[C@@H](O)CC[C@]4(C)[C@H]3CC[C@]12C [PREGNENOLONE],77,,91.8,86.5,,84.7,,,,93.6,114.1,102.6,,
COc1cc2ccc(=O)oc2cc1O [SCOPOLETIN],78.2,,89.8,80.5,,80.9,,,,88.4,91.9,81.6,,
COc1ccc2c(c1OC)CN1CCc3cc4c(cc3[C@@H]1C2)OCO4 [CANADINE],54.7,,91.2,45.8,,76.4,,,,13.6,11.2,25.6,49.8,Activity (Aorta [14]): 82.8%; Activity (Aorta [15]): 79.1%; Activity (Aorta [16]): 70%
COC(=O)C1=C(C)NC(C)=C(C(=O)OC)C1c1ccccc1[N+](=O)[O-] [NIFEDIPINE],,,,,,,,,,,,,,Activity (Aorta [17]): 0%
COc1ccc(-c2oc3c(OC)c(OC)cc(OC(C)=O)c3c(=O)c2OC(C)=O)cc1,0,46.7,88.5,0,,5.1,0,29,51.1,25.3,74.6,58.7,57.1,Activity [18]: 71.2%; Activity [19]: 78%; Activity (Aorta [14]): 84.8%; Activity (Aorta [15]): 94.6%; Activity (Aorta [16]): 86.3%
CC/C=C/C/C=C\CC/C=C/C=C/C(=O)NCC(C)(C)O,38.4,,89.2,0,0,0,4,27.8,46.2,,,,,
CCC(=O)CC/C=C\CC/C=C/C=C/C(=O)NCC(C)C [LANYUAMIDE II],0,0,0,0,,0,0,44.2,,36.1,83.8,78.5,72.5,Activity [18]: 70.5%; Activity [19]: 77.8%; Activity [20]: 35.9%; Activity [21]: 75.2%; Activity [22]: 77.6%; Activity [23]: 0%; Activity [24]: 10.5%
